Results on seven compounds are retold here after ChEMBL document CHEMBL1142013, “Tryptamine and homotryptamine-based sulfonamides as potent and selective inhibitors of 15-lipoxygenase” (Bioorg Med Chem Lett, 2005).

The structures appear in SMILES notation.

The target of experiment [1] is T1, Polyunsaturated fatty acid lipoxygenase ALOX15 (Oryctolagus cuniculus, UniProt P12530).
T1 sequence (P12530 whole entry): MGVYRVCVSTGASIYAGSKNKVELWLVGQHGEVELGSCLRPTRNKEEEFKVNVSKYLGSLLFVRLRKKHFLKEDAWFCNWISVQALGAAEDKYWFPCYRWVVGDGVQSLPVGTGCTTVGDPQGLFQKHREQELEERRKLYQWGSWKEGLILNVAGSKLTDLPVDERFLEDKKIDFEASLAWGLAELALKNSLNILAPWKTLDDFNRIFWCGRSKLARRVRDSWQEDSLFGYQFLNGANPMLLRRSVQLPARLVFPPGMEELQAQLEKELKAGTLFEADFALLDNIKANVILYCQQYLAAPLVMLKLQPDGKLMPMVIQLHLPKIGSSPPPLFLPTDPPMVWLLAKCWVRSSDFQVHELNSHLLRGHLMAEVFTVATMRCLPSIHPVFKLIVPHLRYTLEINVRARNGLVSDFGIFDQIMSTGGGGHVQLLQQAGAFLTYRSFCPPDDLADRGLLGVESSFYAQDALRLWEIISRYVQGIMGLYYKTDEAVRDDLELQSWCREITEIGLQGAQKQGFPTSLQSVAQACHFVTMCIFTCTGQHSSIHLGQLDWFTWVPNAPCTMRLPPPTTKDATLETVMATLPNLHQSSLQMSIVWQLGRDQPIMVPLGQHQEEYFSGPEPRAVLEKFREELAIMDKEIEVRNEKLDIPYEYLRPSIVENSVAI
Description: Inhibitory concentration against isolated rabbit reticulocyte 15-lipoxygenase measured in the presence of linoleic acid. A digest of the protocol: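 15-LO was purified from reticulocytes of phenylhydrazine-treated rabbits. Linoleic acid was the substrate. In a colorimetric assay, the 13-HPODE product oxidizes Fe²⁺ under mildly acidic conditions, and IC50 is derived from this. Many values were also checked spectrophotometrically by the rate of diene formation (A₂₃₄).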

Experiment [2] has as its target T2, Polyunsaturated fatty acid lipoxygenase ALOX12 (Homo sapiens, UniProt P18054).
T2 sequence (P18054 whole entry): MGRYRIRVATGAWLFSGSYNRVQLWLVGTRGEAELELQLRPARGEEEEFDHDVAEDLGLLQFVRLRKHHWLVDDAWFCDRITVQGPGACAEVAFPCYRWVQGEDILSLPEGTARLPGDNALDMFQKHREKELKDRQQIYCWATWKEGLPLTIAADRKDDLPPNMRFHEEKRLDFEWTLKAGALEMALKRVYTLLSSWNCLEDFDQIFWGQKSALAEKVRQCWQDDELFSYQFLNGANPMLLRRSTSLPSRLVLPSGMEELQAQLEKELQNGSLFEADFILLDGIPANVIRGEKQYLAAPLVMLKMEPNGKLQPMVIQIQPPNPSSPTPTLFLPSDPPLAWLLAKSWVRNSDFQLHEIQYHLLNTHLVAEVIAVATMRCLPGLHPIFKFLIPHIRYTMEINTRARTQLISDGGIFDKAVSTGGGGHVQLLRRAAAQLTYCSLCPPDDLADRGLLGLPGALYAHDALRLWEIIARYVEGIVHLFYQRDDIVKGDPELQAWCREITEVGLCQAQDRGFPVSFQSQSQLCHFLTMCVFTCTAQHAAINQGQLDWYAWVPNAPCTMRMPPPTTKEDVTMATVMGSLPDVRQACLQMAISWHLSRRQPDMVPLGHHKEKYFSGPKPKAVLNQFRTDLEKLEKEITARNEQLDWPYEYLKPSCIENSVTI
Description: Inhibitory concentration against human platelet-derived 12-lipoxygenase.

Experiment [3] addresses T1, Polyunsaturated fatty acid lipoxygenase ALOX15. Put plainly: Inhibitory concentration against rabbit reticulocyte 15-lipoxygenase with substrate arachidonic acid. A digest of the protocol: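 Purified rabbit reticulocyte 15-LO, isolated from phenylhydrazine-treated rabbits, with arachidonic acid as the substrate. IC50 comes from a colorimetric read-out in which the 15-HPETE product oxidizes Fe²⁺ under mildly acidic conditions. Many values were also verified by the spectrophotometric diene-formation rate (A₂₃₄).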

In experiment [4] the target is T3, Polyunsaturated fatty acid 5-lipoxygenase (Homo sapiens, UniProt P09917).
T3 sequence (P09917 whole entry): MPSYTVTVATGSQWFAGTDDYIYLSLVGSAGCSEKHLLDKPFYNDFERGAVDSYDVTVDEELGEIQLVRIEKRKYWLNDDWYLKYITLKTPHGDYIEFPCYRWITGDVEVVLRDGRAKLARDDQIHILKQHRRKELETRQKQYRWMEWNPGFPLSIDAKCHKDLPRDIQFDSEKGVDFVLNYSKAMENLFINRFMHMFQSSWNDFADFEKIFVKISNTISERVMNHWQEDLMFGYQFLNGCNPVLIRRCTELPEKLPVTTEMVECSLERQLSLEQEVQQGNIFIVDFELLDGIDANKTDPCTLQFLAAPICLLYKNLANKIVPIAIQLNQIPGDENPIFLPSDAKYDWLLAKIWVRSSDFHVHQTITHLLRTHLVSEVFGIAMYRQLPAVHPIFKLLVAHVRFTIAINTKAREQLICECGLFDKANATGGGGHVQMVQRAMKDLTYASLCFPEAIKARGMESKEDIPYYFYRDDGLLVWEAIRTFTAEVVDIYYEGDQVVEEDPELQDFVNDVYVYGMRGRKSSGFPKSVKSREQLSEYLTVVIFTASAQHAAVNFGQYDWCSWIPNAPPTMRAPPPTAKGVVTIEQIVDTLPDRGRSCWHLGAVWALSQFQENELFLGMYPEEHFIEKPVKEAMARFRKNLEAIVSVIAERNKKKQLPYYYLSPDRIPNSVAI
Description: Inhibitory concentration against human 5-lipoxygenase. A digest of the protocol:
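Recombinant human 5-LO enzyme. Inhibition was followed by oxidation of arachidonic acid as the substrate. IC50 values were determined.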

Consider `CCCCCc1ccc(S(=O)(=O)NCCc2c(-c3ccccc3)[nH]c3ccccc23)cc1`, for which the IC50 in experiment [1] was 0.062 µM; in experiment [2], greater than 10 µM; in experiment [3] it was 0.14 µM; in experiment [4] it was greater than 3 µM.
For `Cc1ccc(S(=O)(=O)NCCc2c(-c3cc4ccccc4o3)[nH]c3ccccc23)cc1`, in that order: 0.01 µM, greater than 10 µM, 0.078 µM and greater than 10 µM.
For `CCCCCc1ccc(S(=O)(=O)NCCc2c(-c3ccc(OC)cc3)[nH]c3ccccc23)cc1`, in that order: 0.037 µM, greater than 10 µM, 0.164 µM and 8.9 µM.
The matching figures for `CCCCCc1ccc(S(=O)(=O)NCCc2c(-c3ccc(Cl)cc3)[nH]c3ccccc23)cc1`: 0.032 µM, greater than 10 µM, 0.12 µM and greater than 3 µM.
`CCCCCc1ccc(S(=O)(=O)NCCCc2c[nH]c3ccccc23)cc1`: the IC50 in experiment [2] is 1.07 µM; in experiment [4], greater than 10 µM.
`CCCCCc1ccc(S(=O)(=O)NCCc2c(-c3cc4ccccc4o3)[nH]c3ccccc23)cc1`: the IC50 in experiment [2] and in experiment [4] was greater than 3 µM each time.
As to `NNC(=O)c1ccc(S(=O)(=O)NCCc2c(-c3cc4ccccc4o3)[nH]c3ccccc23)cc1`, the IC50 was 0.089 µM in experiment [1], greater than 10 µM in experiment [2], 0.135 µM in experiment [3] and 3.5 µM in experiment [4].

As a reminder, the IC50 is the point on the concentration scale where inhibition reaches its midpoint.
